Tests used:
[1] = target: T1, Presenilin-1 (Homo sapiens, UniProt P49768); experiment: Inhibition of gamma-secretase in human SHSY5Y cells expressing human recombinant APP assessed as amyloid beta40 formation by ELISA
Outline: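 SH-SY5Y cells overexpressing human APP Swedish variant exposed to compound for 48 h; Aβ40 (and Aβ42) in the cell medium quantified by ELISA, either Meso Scale Discovery or AlphaLISA format. Compounds also cross-screened for inhibition of Notch processing.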

[2] = target: T1, Presenilin-1; experiment: Inhibition of gamma-secretase in human SHSY5Y cells expressing human recombinant APP assessed as amyloid beta42 formation by ELISA
Outline: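 SH-SY5Y cells overexpressing human APP Swedish variant were incubated with compound for 48 h. Secreted Aβ42 and Aβ40 were measured by immunoassay (MSD electrochemiluminescence or AlphaLISA).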

CC(C)[C@H](O)C(=O)N[C@@H](C)C(=O)NC1C(=O)N(C)CCc2ccccc21 (stereo partly drawn) [(2S)-2-hydroxy-3-methyl-N-[(1S)-1-{[(1S)-3-methyl-2-oxo-2,3,4,5-tetrahydro-1H-3-benzazepin-1-yl]carbamoyl}ethyl]butanamide]
IC50 [1]: 0.04 µM
IC50 [2]: 0.04 µM

From BindingDB's records for doi:10.1016/j.bmcl.2009.08.072 (Glaxosmithkline, 2010)
